This is a sample that favours compounds with a hit; in the whole collection about 1.7% have one here.
Vif inh: HIV Vif self-association inhibitors, primary screen, imaging, HEK293T, single point. HEK293T cells, Vif self-association by quenched fluorescence, 24 h. inhibition, % at 7.49 µM. actives 0.35% (n = 340,000). AID 602346, 2012; in the data active means inhibition above about 50%, passing the limit was not always enough
Myeloid diff MLP: induction of myeloid progenitor differentiation, primary screen, cell-based, flow cytometry, MLPCN library; actives 1% (n = 360,000); calls only at 10 µM; AID 624256, 2012; ER-HoxA9 myeloid progenitors, lysozyme-GFP differentiation;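 active means normalized GFP-positive differentiation at or above the plate's own cutoff, the solvent-only control mean plus 3 SD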;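 further: cells exposed to compound for four days before flow analysis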
Pemphigus Ab inh: inhibitors of pemphigus antibody binding to DSG3, primary screen, biochemical, bead-based, flow cytometry, scFv-GFP; Desmoglein-3 (Homo sapiens), P32926; DSG3-coupled beads, scFv-anti-DSG3-GFP binding; hits give low values; binding (percent of control), % at 10 µM; actives 0.48% (n = 310,000); AID 588358, 2011;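 active means binding more than 3 SD below its plate's average and above zero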;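 further: hits lower antibody fragment binding to DSG3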
Target sequence (P32926 whole entry, looked up, the tested form may be a part): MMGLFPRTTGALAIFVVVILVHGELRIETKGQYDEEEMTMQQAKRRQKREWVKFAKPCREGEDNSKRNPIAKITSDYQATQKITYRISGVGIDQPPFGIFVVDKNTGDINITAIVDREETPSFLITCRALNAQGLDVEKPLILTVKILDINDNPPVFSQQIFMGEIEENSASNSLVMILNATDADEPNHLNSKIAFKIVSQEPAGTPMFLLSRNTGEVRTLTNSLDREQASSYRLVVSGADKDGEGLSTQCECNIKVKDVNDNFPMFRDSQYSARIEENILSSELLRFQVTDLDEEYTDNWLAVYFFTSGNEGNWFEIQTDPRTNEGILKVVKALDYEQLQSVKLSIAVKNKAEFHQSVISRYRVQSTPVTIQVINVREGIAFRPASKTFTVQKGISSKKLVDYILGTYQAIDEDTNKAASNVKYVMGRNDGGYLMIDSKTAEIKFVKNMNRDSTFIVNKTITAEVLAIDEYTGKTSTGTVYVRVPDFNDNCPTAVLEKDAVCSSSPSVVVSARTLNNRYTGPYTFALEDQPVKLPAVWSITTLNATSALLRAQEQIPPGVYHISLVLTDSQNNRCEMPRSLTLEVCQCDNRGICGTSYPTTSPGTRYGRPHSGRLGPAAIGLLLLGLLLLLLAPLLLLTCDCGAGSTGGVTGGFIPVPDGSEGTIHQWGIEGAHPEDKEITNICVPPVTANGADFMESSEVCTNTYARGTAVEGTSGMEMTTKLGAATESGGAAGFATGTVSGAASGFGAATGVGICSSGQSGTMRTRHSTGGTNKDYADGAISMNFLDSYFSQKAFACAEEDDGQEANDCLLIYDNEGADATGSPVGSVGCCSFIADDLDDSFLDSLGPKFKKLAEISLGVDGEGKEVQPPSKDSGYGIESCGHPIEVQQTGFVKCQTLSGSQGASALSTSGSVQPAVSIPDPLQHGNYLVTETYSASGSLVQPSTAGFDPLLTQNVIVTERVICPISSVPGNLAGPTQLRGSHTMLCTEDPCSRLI
T cell modulator: modulators of CD8 T cell-vesicle binding, primary screen, mouse 2C CD8+ T cells, flow cytometry; response (vesicle binding), % at 7 µM; AID 2052, 2009; 2C CD8+ T cell-vesicle binding; hits give low values; actives 0.068% (n = 330,000);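 active means response, share of CD8 T cells binding vesicles, and their 90th percentile fluorescence all below set limits, cut at about 80% in these data, passing the limit was not always enough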;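 further: values below 100% mean blocked vesicle binding to the CD8+ T cells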
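Incubation: binding step 1.5 h, 37 °C, antibody labelling 20 min, ice; system: murine 2C transgenic CD8+ T lymphocytes; technique: cytometric PE anti-B7-1 and Alexa647 anti-CD8 signals after 1% paraformaldehyde fixation; also added: QL9-charged Drosophila Ld/ICAM-1/B7-1 vesicles; control set: naked versus QL9-loaded vesicles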
Myeloid diff CP1: inducers of myeloid progenitor differentiation, confirmation, cell-based, GFP/Mac1 flow cytometry, cherry pick 01; ER-HoxA9 myeloid progenitors, GFP/Mac1 double-positive flow; actives 2% (n = 2,300); AID 651706, 2012; calls only; shares compounds with Myeloid diff MLP;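 active means share of green or green-and-red cells above 9 and 9% in run 1 or 4 and 3% in run 2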
GFP autofluor: flagged as fluorescent in myeloid differentiation counter-screen | shares compounds with Myeloid diff MLP | ER-HoxA9 myeloid progenitors, no estrogen, GFP autofluorescence flow cytometry; vehicle wells 0%, positive control 100% | fluorescence response, % (concentration not given with the values) | actives 7.4% (n = 2,300);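 active means over 5% cells positive for green fluorescent reporter, or over 2% positive for both it and APC stain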;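 further: range taken on the double positive population between DMSO and positive control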
Active calls of the source: *; i = inactive; ? = inconclusive; · = not tested or not shown; + = active, no number.

SMILES | Vif inh | Myeloid diff MLP | Pemphigus Ab inh | T cell modulator | Myeloid diff CP1 | GFP autofluor
CCOc1ccc(CCN2C(=O)C(=O)N([C@@H](Cc3ccc(O)cc3)CN3CCC[C@@H]3CN3C(=O)C(=O)NC[C@@H]3Cc3ccccc3)C[C@@H]2Cc2ccccc2)cc1 | -3 | i | 102 | · | · | ·
CCOC(=O)c1ccccc1NC(=O)Cn1cnc2c(cnn2-c2ccccc2)c1=O | 2 | i | 101 | 556 | i | 0
CC(C)=CCN1CCN(Cc2ccc(N3CCNC3=O)cc2)CC1CCO (configuration not stated) | -5 | i | 93 | 270 | · | ·
CCCCC(=O)N(C)c1c(CC)nc2c(OCc3ccc(C(F)(F)F)cc3)cccn12 | -10 | i | · | · | · | ·
OC1CCNC(=S)N1c1ccccc1 (configuration not stated) | -3 | + | 105 | 284 | i | 0
CC1=C(C(=O)OCc2ccccc2)C(c2ccc(Br)cc2)NC(=O)N1CCCCCC(=O)O (configuration not stated) | 1 | i | 103 | · | · | ·
S=C(c1cn(Cc2ccc(Br)cc2)c2ccccc12)N1CCOCC1 | 5 | i | 107 | 358 | i | 0
CC(C)CC(NC(N)=O)C(=O)Nc1ccc(Oc2ccccc2)cc1 (configuration not stated) | 6 | i | 102 | 784 | i | 0
O=C1/C(=C/c2ccccc2)CCCc2ccccc21 | 2 | i | 74 | 270 | · | ·
C/C(=N\N)c1c(-c2ccccc2)c2cc(C)ccc2[nH]c1=O | -3 | i | 86 | 61 | · | ·
N#C/C(=C\c1cccnc1)C(=O)NC1CCCCC1 | -8 | + | 102 | 6 | i | 1
COc1ccc(Cn2c(C3CC3)nc3ccc(NC(C)=O)cc3c2=O)cc1 | -3 | + | 105 | 636 | i | 0
CCCN(CC(=O)Nc1ccccc1OC)C(=O)CN1C(=O)NC2(CCCCC2)C1=O | -2 | + | 97 | 295 | i | 0
COCCCN(C(=O)C1=COCCO1)c1c(N)n(Cc2ccccc2)c(=O)[nH]c1=O | -5 | i | 107 | · | · | ·
Oc1ccc(N=Nc2c(O)ccc3ccccc23)cc1 | · | ? | 101 | 449 | · | ·
CCCCn1c(N)c(-c2nc3ccccc3s2)c2c([N+](=O)[O-])nn(CC)c(=O)c21 | 10 | i | 103 | 426 | · | ·
CC(C)(C)c1ccc(C(=O)NCCC(=O)NC2=NCCS2)cc1 | -12 | i | ? | 264 | · | ·
COc1cc(C(=O)C(=O)N2CCC(Cc3ccccc3)CC2)cc2ccccc12 | · | i | · | · | · | ·
COc1ccc(NS(=O)(=O)c2cc3c4c(c2)CCN4C(=O)CC3)c(OC)c1 | · | i | 99 | · | · | ·
COC(=O)c1cc(OC)c(OC)cc1NC(=O)C1CCC(=O)N1S(=O)(=O)c1ccc(C)cc1 (configuration not stated) | 3 | i | · | 380 | · | ·
O=C(COC(=O)/C=C/c1ccc(F)cc1)Nc1cc(C(F)(F)F)ccc1N1CCOCC1 | -1 | i | 99 | 173 | · | ·
CC(=O)N1CCN(S(=O)(=O)c2cccc(C(=O)OCC(=O)NCc3ccccc3Cl)c2)CC1 | 15 | i | 100 | · | · | ·
CN1[C@@H](COCc2ccccc2)C=CS1(=O)=O | 0 | i | · | · | · | ·
Cc1cccc(/C=N/NC(=O)c2ccc(NC(=O)c3ccc(Cl)cc3)cc2)n1 | 0 | + | 98 | 268 | i | 2
Cc1c(Cl)cccc1N1C(=O)CC(NNC(=O)c2ccc3c(c2)OCO3)C1=O (configuration not stated) | -1 | i | 87 | 630 | · | ·
O=C(N/N=C\CCc1ccccc1)c1ccco1 | 0 | i | 123 | 394 | i | 0
Cc1cc2c(n1-c1ccc(Br)cc1)CC(C)(C)CC2=O | -4 | i | 108 | 843 | i | 0
CC1(C)CC(=O)C/C(=N/NC(=O)c2ccc(-c3ccccc3)cc2)C1 | 1 | + | 96 | 479 | i | 5.2*

Screens: PubChem BioAssay, several laboratories
